Data published in ChEMBL document CHEMBL2021803, “Antitumor agents. 289. Design, synthesis, and anti-breast cancer activity in vivo of 4-amino-2H-benzo[h]chromen-2-one and 4-amino-7,8,9,10-tetrahydro-2H-benzo[h]chromen-2-one analogues with improved water solubility” (J Nat Prod, 2012).
Converted amounts (≈) assume the structure as drawn. Blank lines part the entries; values can stand above or below the molecule they belong to. The source made the active and inactive calls. The rule behind the calls is not given here.

Experiments:
DU-145 = experiment: Cytotoxicity against human DU145 cells after 72 hrs by SRB assay; type: functional, cell-based
A549 = experiment: Cytotoxicity against human A549 cells after 72 hrs by SRB assay; type: functional, cell-based
KB = experiment: Cytotoxicity against human KB cells after 72 hrs by SRB assay; type: functional, cell-based
SK-BR-3 = experiment: Cytotoxicity against human SKBR3 cells after 72 hrs by SRB assay; type: functional, cell-based
[1] = Cytotoxicity against human KBVIN cells after 72 hrs by SRB assay; type: functional, cell-based
Mus musculus [2] = experiment: Reduction in ductal branching in wild type mouse mammary gland at 0.1 mg, ip administered daily for 10 days by immunostaining technique; type: functional, organism-based; design: scale not given: the % may be the effect or the level left; settings: in vivo, 240 h
Procedure, shortened: (§1)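 Three-month-old wild-type or Brca1/p53 Cre mutant mice (mixed C57BL/6 × 129/Sv) given 0.1 mg i.p. daily (DMSO stock […] diluted in 40% PEG and 0.9% NaCl at dosing); vehicle controls. Fourth-pair mammary glands whole-mounted, Carnoy's fixed 3 h, Carmine alum stained overnight. Branching points counted in three random areas totaling about 2 mm².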

Mus musculus [3] = experiment: Reduction in ductal branching in Brca/p53 mutant mouse mammary gland at 0.1 mg, ip administered daily for 10 days by immunostaining technique; type: functional; design: scale not given: the % may be the effect or the level left; settings: in the assay text read “Carmine alum whole-mount staining” for “immunostaining technique”; procedure, shortened: as §1
[4] = Solubility of the compound in water; type: physicochemical
Mus musculus [5] = experiment: Induction of apoptosis in wild type mouse mammary gland assessed as increase in cleaved caspase-3 at 0.1 mg, ip administered daily for 10 days by immunohistochemical staining method relative to vehicle-treated control; type: organism-based; settings: in vivo, 240 h
Procedure, shortened: (§2)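 Wild-type or Brca1/p53 Cre mutant mice (C57BL/6 × 129/Sv), three months old, dosed i.p. daily with 0.1 mg in DMSO/40% PEG/0.9% NaCl (10:30:60 μL), made fresh; vehicle controls. Mammary glands fixed in 4% paraformaldehyde at 4 °C overnight, paraffin-embedded, cut into 5-μm sections. Retrieval by boiling in citrate pH 6.0, then rabbit polyclonal anti-cleaved caspase-3. Read as percentage of positive cells per duct.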

Mus musculus [6] = experiment: Antiproliferative activity of wild type mouse mammary epithelial cells assessed as reduction in DNA synthesis at 0.1 mg, ip administered daily for 10 days by BrdU-based immunostaining method; type: organism-based, Epithelial cell; settings: in vivo, 240 h
Procedure, shortened: (§3)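 Three-month-old mice (C57BL/6 × 129/Sv mixed background; wild-type or Brca1/p53 Cre mutant) dosed i.p. daily, 0.1 mg in 10 μL of […] DMSO stock plus 30 μL 40% PEG and 60 μL 0.9% NaCl, made fresh; vehicle controls. Paraffin sections, citrate pH 6.0 microwave retrieval 20 min, anti-BrdU 1:1000, ABC detection; BrdU-positive cells averaged over 15 ducts.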

Mus musculus [7] = experiment: Antiproliferative activity of Brca/p53 mutant mouse mammary epithelial cells assessed as reduction in DNA synthesis at 0.1 mg, ip administered daily for 10 days by BrdU-based immunostaining method; type: functional, Epithelial cell; design: scale not given: the % may be the effect or the level left; procedure, shortened: as §3
Mus musculus [8] = experiment: Induction of apoptosis in Brca/p53 mutant mouse mammary gland assessed as increase in cleaved caspase-3 at 0.1 mg, ip administered daily for 10 days by immunohistochemical staining method relative to vehicle-treated control; type: functional; procedure, shortened: as §2
Mus musculus [9] = experiment: Induction of apoptosis in Brca/p53 mutant mouse mammary gland assessed as increase in perinuclear localization of cleaved caspase-3 at 0.1 mg, ip administered daily for 10 days by immunohistochemical staining method; type: functional, organism-based; procedure, shortened: as §2
Mus musculus [10] = experiment: Induction of apoptosis in Brca/p53 mutant mouse mammary gland assessed as increase in cytoplasmic localization of cleaved caspase-3 at 0.1 mg, ip administered daily for 10 days by immunohistochemical staining method; type: functional, organism-based; procedure, shortened: as §2
Mus musculus [11] = experiment: Reduction in ductal branching in Brca/p53 mutant mouse at 0.1 mg, ip administered daily for 10 days; type: functional, organism-based; procedure, shortened: as §1

Compound: CN(C)c1ccc(Nc2cc(=O)oc3c2ccc2ccccc23)cc1 [listing 1 of 2 here]
- IC50 (DU-145; du-145): 300 nM
- IC50 (A549; a549): 590 nM
- IC50 (KB; kb): 470 nM
- IC50 (SK-BR-3; sk-br-3): 270 nM
- IC50 ([1]; kbvin): 410 nM

Compound: Nc1ccc(Nc2cc(=O)oc3c2ccc2ccccc23)cc1 [listing 1 of 3 here]
- IC50 (DU-145; du-145): 49 nM
- IC50 (A549; a549): 54 nM
- IC50 (KB; kb): 48 nM
- IC50 (SK-BR-3; sk-br-3): 53 nM
- IC50 ([1]; kbvin): 47 nM

Compound: Nc1ccc(Nc2cc(=O)oc3c4c(ccc23)CCCC4)cc1 [listing 1 of 2 here]
- IC50 (DU-145; du-145): 66 nM
- IC50 (A549; a549): 62 nM
- IC50 (KB; kb): 69 nM
- IC50 (SK-BR-3; sk-br-3): 85 nM
- IC50 ([1]; kbvin): 65 nM

Compound: Nc1cccc2c(Nc3cc(=O)oc4c3ccc3ccccc34)cccc12
- IC50 (DU-145; Homo sapiens, DU-145, 72 h): 150 nM
- IC50 (A549; Homo sapiens, A549, 72 h): 160 nM
- IC50 (KB; Homo sapiens, KB, 72 h): 160 nM
- IC50 (SK-BR-3; Homo sapiens, SK-BR-3, 72 h): 200 nM
- IC50 ([1]; Homo sapiens, KBVIN, 72 h): 150 nM

Compound: O=c1cc(NC2CCN(Cc3ccccc3)CC2)c2ccc3ccccc3c2o1
- IC50 (DU-145; Homo sapiens, DU-145, 72 h): > 10000 nM
- IC50 (A549; Homo sapiens, A549, 72 h): > 10000 nM
- IC50 (KB; Homo sapiens, KB, 72 h): 8300 nM
- IC50 (SK-BR-3; Homo sapiens, SK-BR-3, 72 h): > 10000 nM
- IC50 ([1]; Homo sapiens, KBVIN, 72 h): 7600 nM

Compound: CN(C)c1ccc(Nc2cc(=O)oc3c4c(ccc23)CCCC4)cc1 [listing 1 of 2 here]
- IC50 (DU-145; Homo sapiens, DU-145, 72 h): 470 nM
- IC50 (A549; Homo sapiens, A549, 72 h): 540 nM
- IC50 (KB; Homo sapiens, KB, 72 h): 720 nM
- IC50 (SK-BR-3; Homo sapiens, SK-BR-3, 72 h): 770 nM
- IC50 ([1]; Homo sapiens, KBVIN, 72 h): 540 nM

Compound: CN(C)c1ccc(Nc2cc(=O)oc3c4c(ccc23)CCCC4)cc1 [listing 2 of 2 here]
- IC50 (DU-145; du-145): 330 nM
- IC50 (A549; a549): 440 nM
- IC50 (KB; kb): 380 nM
- IC50 (SK-BR-3; sk-br-3): 490 nM
- IC50 ([1]; kbvin): 390 nM

- Activity (Mus musculus [2]): 15%
- solubility [4]: 33.9 µg/mL (≈ 112 µM)
Compound: Nc1ccc(Nc2cc(=O)oc3c2ccc2ccccc23)cc1 [listing 2 of 3 here]
- IC50 (DU-145; Homo sapiens, DU-145, 72 h): 40 nM
- IC50 (A549; Homo sapiens, A549, 72 h): 55 nM
- IC50 (KB; Homo sapiens, KB, 72 h): 54 nM
- IC50 (SK-BR-3; Homo sapiens, SK-BR-3, 72 h): 38 nM
- Activity (Mus musculus [3]): 69%
- IC50 ([1]; Homo sapiens, KBVIN, 72 h): 44 nM
- fold change (FC) (Mus musculus [5]): 2.1
- Activity (Mus musculus [6]): Non-toxic
- Activity (Mus musculus [7]): 81%
- fold change (FC) (Mus musculus [8]): 4.8

Compound: Nc1ccccc1Nc1cc(=O)oc2c3c(ccc12)CCCC3
- IC50 (DU-145; du-145): > 10000 nM
- IC50 (A549; a549): 8000 nM
- IC50 (KB; kb): 7400 nM
- IC50 (SK-BR-3; sk-br-3): 8700 nM
- IC50 ([1]; kbvin): 7000 nM

Compound: Nc1ccc(Nc2cc(=O)oc3c4c(ccc23)CCCC4)cc1 [listing 2 of 2 here]
- Activity (Mus musculus [9]): Active
- Activity (Mus musculus [10]): Active
- Activity (Mus musculus [11]): Active
- Activity (Mus musculus [7]; Epithelial cell): inactive

Compound: Nc1ccc(Nc2cc(=O)oc3c2ccc2ccccc23)cc1 [listing 3 of 3 here]
- Activity (Mus musculus [9]): Active
- Activity (Mus musculus [10]): Active
- Activity (Mus musculus [11]): Active

Compound: CN(C)c1ccc(Nc2cc(=O)oc3c2ccc2ccccc23)cc1 [listing 2 of 2 here]
- IC50 (DU-145; Homo sapiens, DU-145, 72 h): 360 nM
- IC50 (A549; Homo sapiens, A549, 72 h): 430 nM
- IC50 (KB; Homo sapiens, KB, 72 h): 600 nM
- IC50 (SK-BR-3; Homo sapiens, SK-BR-3, 72 h): 300 nM
- IC50 ([1]; Homo sapiens, KBVIN, 72 h): 350 nM

- Activity (Mus musculus [2]): 15%
Compound: COc1ccc(Nc2cc(=O)oc3c4c(ccc23)CCCC4)cc1
- IC50 (DU-145; Homo sapiens, DU-145, 72 h): 38 nM
- IC50 (A549; Homo sapiens, A549, 72 h): 49 nM
- IC50 (KB; Homo sapiens, KB, 72 h): 37 nM
- IC50 (SK-BR-3; Homo sapiens, SK-BR-3, 72 h): 64 nM
- Activity (Mus musculus [3]): 65%
- IC50 ([1]; Homo sapiens, KBVIN, 72 h): 46 nM
- Activity (Mus musculus [11]): Active
- Activity (Mus musculus [7]; Epithelial cell): inactive
